Laboratory results reported in ChEMBL document CHEMBL4052804, “Design and synthesis of piperazine acetate podophyllotoxin ester derivatives targeting tubulin depolymerization as new anticancer agents” (Bioorg Med Chem Lett, 2017).
The source made the active and inactive calls. The rule behind the calls is not given here.

Key:
A549 = assay: Cytotoxicity against human A549 cells after 24 hrs by MTT assay; type: functional, cell-based; settings: A549, 24 h
Summary of the method: (§1)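 In vitro antiproliferative screen by MTT assay against human MCF-7 breast, HeLa cervical, A549 lung adenocarcinoma and HepG-2 hepatoma cells. Output is the IC50.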

HepG2 = assay: Cytotoxicity against human HepG2 cells after 24 hrs by MTT assay; type: functional, cell-based; settings: HepG2, 24 h; summary of the method: as §1
L02 = assay: Cytotoxicity against human L02 cells after 24 hrs by MTT assay; type: cell-based; settings: L02, 24 h
Summary of the method: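 Normal human liver L02 cells were tested at multiple concentrations in an MTT assay. Output is the median cytotoxic concentration (CC50).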

HeLa = assay: Cytotoxicity against human HeLa cells after 24 hrs by MTT assay; type: functional, cell-based; summary of the method: as §1
MCF7 = assay: Cytotoxicity against human MCF7 cells after 24 hrs by MTT assay; type: functional, cell-based; settings: MCF7, 24 h; summary of the method: as §1
Homo sapiens = species: Homo sapiens; assay: Induction of tubulin depolymerization in human MCF7 cells at 1 uM after 12 hrs by DAPI staining based confocal microscopic analysis; type: cell-based

Row | SMILES | IC50 (A549) [µM] | IC50 (HepG2) [µM] | IC50 (L02) [µM] | IC50 (HeLa) [µM] | IC50 (MCF7) [µM] | Activity (Homo sapiens)
1 | COc1cc([C@@H]2c3cc4c(cc3[C@H](OC(=O)CN3CCN(c5ccccc5Cl)CC3)[C@H]3COC(=O)[C@H]23)OCO4)cc(OC)c1OC | 8.47 | 17.7 | > 100 | 11.3 | 9.98 | 
2 | COc1cc2c(c(OC)c1OC)-c1ccc(OC)c(=O)cc1[C@@H](NC(C)=O)CC2 |  |  |  |  |  | Active
3 | COc1ccc(N2CCN(CC(=O)O[C@H]3c4cc5c(cc4[C@@H](c4cc(OC)c(OC)c(OC)c4)[C@H]4C(=O)OC[C@@H]43)OCO5)CC2)cc1 | 16.4 | 25.9 | 87.9 | 31.6 | 13.5 | 
4 | COc1cc([C@@H]2c3cc4c(cc3[C@H](OC(=O)CN3CCN(c5cccc(C(F)(F)F)c5)CC3)[C@H]3COC(=O)[C@H]23)OCO4)cc(OC)c1OC | 10.8 | 9.61 | > 100 | 6.82 | 7.19 | 
5 | COc1cccc(N2CCN(CC(=O)O[C@H]3c4cc5c(cc4[C@@H](c4cc(OC)c(OC)c(OC)c4)[C@H]4C(=O)OC[C@@H]43)OCO5)CC2)c1 | 23.2 | 36.7 | > 100 | 36.7 | 12.2 | 
6 | COc1cc([C@@H]2c3cc4c(cc3[C@H](OC(=O)CN3CCN(c5cccc(Cl)c5)CC3)[C@H]3COC(=O)[C@H]23)OCO4)cc(OC)c1OC | 9.26 | 13.5 | 99.3 | 8.3 | 9.87 | 
7 | COc1ccccc1N1CCN(CC(=O)O[C@H]2c3cc4c(cc3[C@@H](c3cc(OC)c(OC)c(OC)c3)[C@H]3C(=O)OC[C@@H]32)OCO4)CC1 | 28.6 | 34.2 | 90.7 | > 50 | 48.2 | 
8 | COc1cc([C@@H]2c3cc4c(cc3[C@H](OC(=O)CN3CCN(C(c5ccc(F)cc5)c5ccc(F)cc5)CC3)[C@H]3COC(=O)[C@H]23)OCO4)cc(OC)c1OC | 13.2 | 7.04 | > 100 | 9.54 | 6.23 | 
9 | COc1cc([C@@H]2c3cc4c(cc3[C@H](OC(=O)CN3CCN(C(c5ccccc5)c5ccc(Cl)cc5)CC3)[C@H]3COC(=O)[C@H]23)OCO4)cc(OC)c1OC (some centres not stated) | 14.2 | 10.9 | > 100 | 12.2 | 7.75 | 
10 | CC(=O)O[C@H]1C(=O)[C@@]2(C)[C@H]([C@H](OC(=O)c3ccccc3)[C@]3(O)C[C@H](OC(=O)[C@H](O)[C@@H](NC(=O)c4ccccc4)c4ccccc4)C(C)=C1C3(C)C)[C@]1(OC(C)=O)CO[C@@H]1C[C@@H]2O |  |  |  |  |  | inactive
11 | COc1cc([C@@H]2c3cc4c(cc3[C@H](OC(=O)CN3CCN(c5cccc(Cl)c5Cl)CC3)[C@H]3COC(=O)[C@H]23)OCO4)cc(OC)c1OC | 7.51 | 6.15 | 97.8 | 7.83 | 3.02 | 
12 | COc1cc([C@@H]2c3cc4c(cc3[C@H](OC(=O)CN3CCN(c5ccccc5)CC3)[C@H]3COC(=O)[C@H]23)OCO4)cc(OC)c1OC | 15.2 | 16.6 | 75.8 | 33 | 22 | 
13 | COc1cc([C@@H]2c3cc4c(cc3[C@H](OC(=O)CN3CCN(c5ccc(C)cc5C)CC3)[C@H]3COC(=O)[C@H]23)OCO4)cc(OC)c1OC | 34.4 | 45.8 | 93.9 | 23.1 | > 50 | 
14 | COc1cc([C@@H]2c3cc4c(cc3[C@@H](O[C@@H]3O[C@@H]5CO[C@@H](C)O[C@H]5[C@H](O)[C@H]3O)[C@H]3COC(=O)[C@H]23)OCO4)cc(OC)c1O [ETOPOSIDE] | 6.21 | 5.52 | 7.75 | 1.58 | 2.08 | 
15 | COc1cc([C@@H]2c3cc4c(cc3[C@H](OC(=O)CN3CCN(c5ccc([N+](=O)[O-])cc5)CC3)[C@H]3COC(=O)[C@H]23)OCO4)cc(OC)c1OC | 8.15 | 6.87 | > 100 | 11 | 9.6 | 
16 | COc1cc([C@@H]2c3cc4c(cc3[C@H](OC(=O)CN3CCN(c5ccccc5F)CC3)[C@H]3COC(=O)[C@H]23)OCO4)cc(OC)c1OC | 9.8 | 15.4 | > 100 | 18 | 11.7 | 
17 | COc1cc([C@@H]2c3cc4c(cc3[C@H](OC(=O)CN3CCN(c5ccc(F)cc5)CC3)[C@H]3COC(=O)[C@H]23)OCO4)cc(OC)c1OC | 11.9 | 12.6 | > 100 | 17.3 | 8.49 | 
18 | COc1cc([C@@H]2c3cc4c(cc3[C@H](OC(=O)CN3CCN(C(c5ccccc5)c5ccccc5)CC3)[C@H]3COC(=O)[C@H]23)OCO4)cc(OC)c1OC | 12.3 | 16.4 | 65.8 | 23.2 | 16.5 | 
